# Experimental data of several laboratories.
# Medium: plasma
SMILES,species,route,dose,notes,measurement,result
COc1ccc([C@@H]2CN(C(=O)[C@@H](O)CO)C[C@@]2(C)[C@@H](C)O)cc1OC1CN(c2ccc(C)cn2)C1,human,oral,40 mg,"single dose, healthy volunteers",Vd/F,77.7 L
C[C@@]1(c2cc(NC(=O)c3ccc(C#N)cn3)ccc2F)C=CSC(N)=N1,human,oral,90 mg,single dose,Vd/F,240 L
CO[C@H]1CC[C@H](N2C(=O)CNc3ncc(-c4ccc(C(C)(C)O)nc4)nc32)CC1,human,oral,30 mg,patients,Vd/F,195 L
COc1cc(C(=O)NC2CCN(C)CC2)c(F)cc1Nc1ncc(C(F)(F)F)c(Oc2cccc3c2C(=O)N(C)C3)n1,human,oral,25 mg,"single dose, patients",Vd/F,331 L
CCNCCCNC/C=C\CNCCCNCC,human,intravenous,150 mg,"patients, infusion",Vd,1.55 L/kg
Cc1cc(Nc2cc(N3CCN(C)CC3)nc(/C=C/c3ccccc3)n2)n[nH]1,human,oral,350 mg/m²,patients,Vd/F,2340 L
CC(C)(Sc1ccncc1-c1ccc(C#N)c2ccccc12)C(=O)O,male human,oral,5 mg,"single dose, fasted, healthy volunteers",Vd/F,419 L
c1cnc2ccc(Nc3nc(NC4CC4)c4nc[nH]c4n3)cc2c1,human,oral,50 mg/m²,patients,Vd/F,597 L
